STEP inh: inhibitors of human striatal-enriched phosphatase STEP; recombinant STEP, OMFP fluorogenic substrate, fluorescence; inhibition, % at 20 µM; 360,000 tested, 0.25% active;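 active means inhibition at 20 µM, scaled per plate between control wells, above about 37%, limit read from the data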;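 further: 0% = DMSO with enzyme and substrate and 100% = substrate only without enzyme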
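System: STEP phosphatase, cell-free reaction; Buffer or medium: Bis-Tris pH 6.0 buffer with DTT, detergent; Incubation: 20 min at room temperature, dark; Measured by: fluorescence, 480/540 nm.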
Scp1 inh: blocks human Scp-1 phosphatase activity. Q9GZU7. Recombinant Scp1, phosphopeptide, malachite green phosphate absorbance. inhibition, % at 20 µM. 340,000 tested, 0.88% active. AID 493091;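 active means inhibition above about 50% at 20 µM, limit read from the data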;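 further: plate controls were DMSO wells with enzyme for no effect and wells lacking enzyme for full effect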
Target sequence (Q9GZU7 76-261 limits assumed): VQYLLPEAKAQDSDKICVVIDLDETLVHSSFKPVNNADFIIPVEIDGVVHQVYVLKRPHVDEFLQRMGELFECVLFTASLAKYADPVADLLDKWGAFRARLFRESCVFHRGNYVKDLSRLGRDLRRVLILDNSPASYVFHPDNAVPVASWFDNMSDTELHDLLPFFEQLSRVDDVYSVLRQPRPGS
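Test system – truncated SCP-1 phosphatase (76-261aa) · Reagent – Phosphorylated 17-residue peptide substrate · Incubation – 45 min room-temperature reaction, 5 min colour, 30 min stabiliser · Detection – colorimetric phosphate reagent with accelerator and stabiliser, absorbance at 630 nm · Measure – % inhibition at 20 µM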
Rpn11 block: blocks the human proteasome subunit Rpn11 | O00487 | human 26S proteasome, Ub4-pepOG fluorescence polarization; 20S core pre-blocked with epoxomicin | inhibition, % at 20 µM | 360,000 tested, 0.59% active;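 active means inhibition at 20 µM, scaled to each plate's controls, above about 33%, limit read from the data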
Target sequence (O00487 whole entry, looked up): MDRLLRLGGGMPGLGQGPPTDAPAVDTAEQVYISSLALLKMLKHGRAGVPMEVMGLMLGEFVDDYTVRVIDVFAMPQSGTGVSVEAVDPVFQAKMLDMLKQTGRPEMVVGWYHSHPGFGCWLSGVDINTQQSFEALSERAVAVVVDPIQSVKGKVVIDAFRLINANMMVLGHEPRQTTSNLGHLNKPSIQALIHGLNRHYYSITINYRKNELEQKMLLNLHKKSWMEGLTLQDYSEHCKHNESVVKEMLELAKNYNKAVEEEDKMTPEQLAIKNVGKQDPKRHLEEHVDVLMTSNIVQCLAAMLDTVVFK
DNMT1 inh: blocks human DNA methyltransferase DNMT1. P26358. DNMT1 molecular beacon, Hinp1I cleavage, fluorescence. inhibition (reported as % activation of signal), % at 10 µM. 360,000 tested, 0.83% active. AID 588458; in the data active means inhibition above about 50%
LMPTP block: LMPTP (human) inhibition; recombinant LMPTP-A, OMFP fluorogenic substrate, fluorescence intensity; inhibition, % at 20 µM; 360,000 tested, 0.22% active;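 active means compounds that cut the enzyme signal by at least half of the control window in the single-dose screen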;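 further: plate controls were DMSO wells with enzyme plus substrate for no effect and substrate without enzyme for full effect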
Target sequence (P24666 whole entry, looked up): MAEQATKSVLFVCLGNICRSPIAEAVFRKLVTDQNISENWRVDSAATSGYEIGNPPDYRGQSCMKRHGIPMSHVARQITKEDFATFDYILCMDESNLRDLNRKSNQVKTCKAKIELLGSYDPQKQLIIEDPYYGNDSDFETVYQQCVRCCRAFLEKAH
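Buffer or medium: Bis-Tris pH 6.0, DTT, detergent; Assay system: LMPTP-A enzyme; Quantity: 0.625 nM enzyme; Detection: endpoint fluorescence intensity; Times: 50 min dark incubation at room temperature; Controls: substrate-only low control, DMSO enzyme-plus-substrate high control; Doses: single 20 µM dose; Read-out: percent inhibition versus substrate-only and uninhibited controls; Reagent: 400 µM OMFP.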
Beacon interf DR: shows spectral interference in the DNMT1 beacon assay. shares compounds with DNMT1 inh. molecular beacon fluorescence, spectral interference counter-screen. IC50, µM. 200 tested, under 10 active. AID 602382; call rule not given here
DNMT1 confirm: DNMT1 inhibition confirmation, single concentration. AID 602385. shares compounds with DNMT1 inh. 2,300 tested, 8% active. DNMT1 molecular beacon HinP1I cleavage, fluorescence. inhibition, % at 10 µM;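 active means average inhibition of at least 30% in the single-concentration confirmation test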
Beacon interf: counter-screen for DNMT1 inhibitors: spectral interference | shares compounds with DNMT1 inh | DNMT1 molecular beacon spectral interference counterscreen, fluorescence 485/520 | activation (fluorescence interference), % at 10 µM | 2,300 tested, 1% active;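 active means activation of at least 30% at 10 µM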;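 further: DNMT1 catalytic domain with a HinP1I cleavage step and a FAM/dabcyl DNA beacon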
Starred values were filed as active, the others as inactive. Shown are actives, neighbours in structure and some others; about 2% of the full set was active somewhere.

How did CSc1sc(-c2n[nH]c(=S)n2C)c2c1C=CCC2 do in these assays?
STEP inh: -0.3; Scp1 inh: 4.0; Rpn11 block: 16.1; DNMT1 inh: 65.5*; LMPTP block: 50.4*; DNMT1 confirm: -1.6; Beacon interf: -6.5

What do the screens show for `O=C1c2ccccc2C(=O)c2c(NCc3cccnc3)cccc21`?
STEP inh: 3.7; Scp1 inh: -7.3; Rpn11 block: 1.6; DNMT1 inh: -4.2; LMPTP block: 13.7

Results for CC(C)OCCCn1c(=N)c(C(N)=S)cc2c(=O)n3ccccc3nc21 ?
STEP inh: 1.5; Scp1 inh: -4.3; Rpn11 block: 7.6; DNMT1 inh: 64.3*; LMPTP block: 19.1; DNMT1 confirm: 0.7; Beacon interf: 6.6

What do the screens show for `N/C(=N\OC(=O)c1cccc(F)c1)c1cccc([N+](=O)[O-])c1`?
STEP inh: 9.8; Scp1 inh: -5.2; Rpn11 block: -4.0; DNMT1 inh: 3.0; LMPTP block: -1.0

What do the screens show for `CC(C)C[C@H](NC(=O)CC[C@H]1O[C@@H](n2ccc(=O)[nH]c2=O)[C@H](O)[C@@H]1O)C(=O)O`?
STEP inh: -1.8; Rpn11 block: -8.2; DNMT1 inh: -3.2; LMPTP block: -2.9

Results for O=C(/C=C/[C@H]1O[C@@H](n2cnc3c(NC(=O)c4ccccc4)ncnc32)[C@H](O)[C@@H]1O)NCC1CCCCC1 ?
STEP inh: -0.3; Rpn11 block: -1.2; DNMT1 inh: 1.1; LMPTP block: -0.9

What do the screens show for `Cn1c(SCC(=O)c2cc(Cl)c(Cl)s2)nnc1-c1ccco1`?
STEP inh: 31.4; Scp1 inh: 9.7; Rpn11 block: 23.3; DNMT1 inh: 51.9*; LMPTP block: 30.5; DNMT1 confirm: 7.9; Beacon interf: 4.6

How did Cc1nnc(N/N=C/c2ccc(-c3ccccc3F)o2)n1N do in these assays?
STEP inh: -3.0; Scp1 inh: -0.8; Rpn11 block: 9.7; DNMT1 inh: -14.3; LMPTP block: -1.4

What do the screens show for `Nc1nc(SCc2ccccc2)c2ncn(C3CCCO3)c2n1` (stereo unspecified)?
STEP inh: 2.9; Scp1 inh: -10.5; Rpn11 block: -17.8; DNMT1 inh: 1.3; LMPTP block: 1.1

Results for O=C1CC(c2ccco2)CC(O)=C1C=Nc1cc(Cl)ccc1O (stereo unspecified) ?
STEP inh: 3.6; Scp1 inh: 72.5*; Rpn11 block: -19.0; DNMT1 inh: 89.1*; LMPTP block: 9.0; DNMT1 confirm: 3.0; Beacon interf: -1.7

What do the screens show for `Cc1nn(Cc2ccc(Cl)c(Cl)c2)c(C)c1NC(=O)c1cc(-c2ccc3c(c2)OCO3)on1`?
STEP inh: 0.7; Scp1 inh: 2.8; Rpn11 block: 11.3; DNMT1 inh: 76.2*; LMPTP block: 4.4; DNMT1 confirm: 3.3; Beacon interf: -1.9

What do the screens show for `CCc1ccc2oc(C(=O)NC3CCS(=O)(=O)C3)cc(=O)c2c1` (stereo unspecified)?
STEP inh: 0.2; Scp1 inh: -0.3; Rpn11 block: -2.8; DNMT1 inh: 2.4; LMPTP block: -0.1

What do the screens show for `COc1ccc2nc(/C(C#N)=C\c3ccc(Oc4ccc([N+](=O)[O-])cn4)cc3)[nH]c2c1`?
STEP inh: 2.5; Scp1 inh: -2.7; Rpn11 block: 14.9; DNMT1 inh: 57.3*; LMPTP block: 3.2; DNMT1 confirm: 1.9; Beacon interf: 2.2

Results for Cn1c2ccccc2c2c(=O)oc3ccccc3c21 ?
STEP inh: 4.5; Scp1 inh: 1.3; Rpn11 block: 0.7; DNMT1 inh: 51.9*; LMPTP block: 7.7; Beacon interf DR: >99; DNMT1 confirm: 29.0; Beacon interf: -2.1

Results for N#Cc1ncc(Cc2ccccc2)nc1C#N ?
STEP inh: -1.7; Scp1 inh: -7.5; Rpn11 block: 0.9; DNMT1 inh: -9.6; LMPTP block: 1.3

Results for C/C(=N\NC(=O)c1ccc2c(c1)OCO2)c1ccc(O)cc1 ?
STEP inh: -1.7; Scp1 inh: -12.3; Rpn11 block: -5.0; DNMT1 inh: 81.0*; LMPTP block: -0.9; DNMT1 confirm: 25.9; Beacon interf: 4.4

Results for Cc1ccc(NC(=O)CN2C(=O)N/C(=C/c3ccccc3OCc3cccc(C(=O)O)c3)C2=O)cc1 ?
STEP inh: 0.1; Scp1 inh: 25.1; Rpn11 block: 4.5; DNMT1 inh: 3.0; LMPTP block: 0.8

What do the screens show for `NC(=O)c1nsc(C(=O)N(c2ccccc2)C(C(=O)NC2CCCC2)c2cccs2)c1N` (stereo unspecified)?
STEP inh: -2.6; Scp1 inh: 1.8; Rpn11 block: 1.0; DNMT1 inh: 53.7*; LMPTP block: 9.8; DNMT1 confirm: 6.5; Beacon interf: -0.5

Results for CCn1cc(Br)c(C(=O)Nc2sc3c(c2C(N)=O)CCCC3)n1 ?
STEP inh: 2.2; Scp1 inh: -7.2; Rpn11 block: 12.7; DNMT1 inh: 68.0*; LMPTP block: 8.7; DNMT1 confirm: 2.0; Beacon interf: -2.9

How did CNC(=O)C1CCN(S(=O)(=O)c2c(C)noc2/C=C/c2ccc(OC)cc2)CC1 do in these assays?
STEP inh: -2.6; Scp1 inh: -9.2; Rpn11 block: -1.9; DNMT1 inh: 3.5; LMPTP block: -1.1

What do the screens show for `Cc1ccc(C(=O)N[C@H](C(=O)OCc2cc(=O)n3c(n2)sc2ccccc23)C(C)C)cc1`?
STEP inh: 6.0; Scp1 inh: 45.8; Rpn11 block: -30.6; DNMT1 inh: 84.0*; LMPTP block: 6.0; DNMT1 confirm: 3.4; Beacon interf: -0.7

Results for COC(=O)c1ccc(N2CCS(=O)(=O)CC2)cc1 ?
STEP inh: -4.9; Scp1 inh: 6.6; Rpn11 block: 3.1; DNMT1 inh: 58.7*; LMPTP block: 0.1; DNMT1 confirm: 1.7; Beacon interf: 3.5

How did COCCNC(=O)C1CCCN(C(=O)c2sccc2C)CC1 (stereo unspecified) do in these assays?
STEP inh: -3.0; Rpn11 block: -1.3; DNMT1 inh: 2.0; LMPTP block: -0.9

What do the screens show for `CCn1c2ccccc2c2cc(NC(=O)COC(=O)c3cc(Cl)c(N)cc3OC)ccc21`?
STEP inh: 3.5; Scp1 inh: -20.6; Rpn11 block: 10.1; DNMT1 inh: 4.7; LMPTP block: 4.1

Assay outcomes deposited in PubChem by Sanford-Burnham Center for Chemical Genomics.
